Assay outcomes (PubChem)
MBD2 inh: inhibitors of MBD2 binding to methylated DNA, primary screen, biochemical, TR-FRET, DNA-binding domain, human; Methyl-CpG-binding domain protein 2 (Homo sapiens), Q9UBB5; MBD2 binding to methylated oligonucleotide; inhibition, % at 4.4 µM; 0.31% of 370,000 active; AID 686964, 2013; in the data active = inhibition above about 13%
NSD2 HMT inh: NSD2 histone methyltransferase inhibitors, primary screen, biochemical, AlphaScreen, single concentration, set 2; Histone-lysine N-methyltransferase NSD2 (Homo sapiens), O96028; NSD2 peptide methylation, 120 min; inhibition, % at 12.5 µM; 0.54% of 310,000 active; AID 743445, 2014; in the data active = inhibition above about 50%
LEDGF integ inh: blockers of LEDGF/p75-dependent integrase strand transfer – biochemical, TR-FRET, high throughput, primary screen; TR-FRET IN-LEDGF/p75 DNA integration, Eu/Cy5; inhibition, % at 3.7 µM; AID 743269, 2014; 0.64% of 370,000 active;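 active = inhibition above the screen-wide mean plus 3 SD, cut at about 13% in these data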;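 note: signal is the Cy5 over europium emission ratio at 671 and 618 nm; 0% = plate median of compound wells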
CASP6 VEID inh: human caspase-6 inhibitors, primary screen, biochemical, VEID-R110 fluorescence, single point, set 2. 0.53% of 350,000 active. inhibition, % at 12.5 µM. purified caspase-6, Z-VEID-R110 cleavage fluorescence;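 active = mean inhibition across replicates at least about 35%, with every replicate also reaching that limit, limit read from the data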;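 note: 0% = median of neutral control wells and 100% = no fluorescence left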
UHRF1 binding: UHRF1 methylated DNA binding inhibitors, primary screen, counter-screen for MBD2 inhibitor project, biochemical, TR-FRET, human UHRF1, single concentration; AID 687016, 2013; 0.75% of 370,000 active; UHRF1 binding to methylated oligo; inhibition, % at 4.4 µM; in the data active = inhibition above about 21%;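 note: UHRF1 SRA domain binding a hemimethylated CpG hairpin DNA probe; 0% = median of test compound wells and 100% = reference inhibitor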
TDP2 absorb: human TDP2 enzyme inhibitors, primary screen, biochemical, epi absorbance, recombinant enzyme; T5PNP hydrolysis, p-nitrophenol absorbance 415 nm; 0.34% of 370,000 active; inhibition, % at 12.8 µM; AID 720702, 2013; Tyrosyl-DNA phosphodiesterase 2 (Homo sapiens), O95551;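 active = inhibition above the mean of all tested compounds plus 3 SD, set per campaign, cut at about 25% in these data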;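 note: 0% = DMSO with enzyme and 100% = buffer with substrate but no TDP2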
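Material: recombinant human TDP2; quantity: TDP2 enzyme at 120 nM final; medium: Tris-HCl pH 7.5 with MgCl2; compound: single concentration, 12.8 µM nominal, with 1% DMSO; incubation: 2 h enzyme incubation at 37 °C; signal: epi absorbance; measure: percent inhibition; benchmarks: high control without enzyme, low control DMSO plus TDP2; repeats: singlicate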
Alpha artifact: AlphaScreen signal interference with preloaded methylated product, dose response, artefact control for NSD2 inhibitor project, biochemical, cherry-picked samples | shares compounds with NSD2 HMT inh | AlphaScreen artifact counterscreen, preloaded methylated H4 peptide | AC35, µM (top dose mostly 10 µM), for the others: top-dose activity change, negative = signal loss | 9.4% of 1,500 active | AID 1053174, 2014; call rule not given here
* marks the source's active call; other numbers are inactive results; / = no result given; + = active, no number. Shown are actives, neighbours in structure and some others; about 1.8% of the full set was active somewhere.

SMILES	MBD2 inh	NSD2 HMT inh	LEDGF integ inh	CASP6 VEID inh	UHRF1 binding	TDP2 absorb	Alpha artifact
O=C(COC(=O)c1ccc([N+](=O)[O-])o1)NC1CCS(=O)(=O)C1 (stereo not drawn)	0	74*	4	49*	-6	11	1%
CN(C)c1cccc2c1c(NC(=O)Nc1ccccc1)nn2C	-3	88*	-8	-3	-2	15	-1%
CN(C)c1ccc(NC(=O)CSc2nnc(-c3ccco3)c(-c3ccco3)n2)cc1	-2	6	11	2	-10	7	/
CCOC(=O)c1cccc(P(C)(C)=O)c1	-1	79*	2	2	5	-3	2%
Cc1noc(C)c1NC(=O)Nc1ccc2c(c1)C(=O)N([C@H](C)CO)C[C@H](C)[C@H](CN(C)Cc1ccc(Cl)c(Cl)c1)OCCCC[C@@H](C)O2	/	/	/	2	/	/	/
COCC(=O)Nc1ccc2c(c1)[C@H]1C[C@H](CC(=O)N[C@H](C)c3ccccc3)O[C@@H](CO)[C@H]1O2	/	/	/	3	/	/	/
Cc1ccc(-c2ccc3c(c2)O[C@@H](CN(C)Cc2ccc(F)cc2)[C@H](C)CN([C@@H](C)CO)S3(=O)=O)cc1	/	/	/	-1	/	/	/
CCCN(CCC)CCNC(=O)c1cc2c(-c3ccccc3F)nn(C)c2s1	1	53*	-4	-1	4	9	-3%
COc1ccccc1NC(=O)C(C)OC(=O)CCNS(=O)(=O)c1cccc(C(F)(F)F)c1 (stereo not drawn)	-5	105*	3	-2	1	-1	-3%
C[C@@H]1CCCCO[C@H](CN(C)C)[C@H](C)CN([C@@H](C)CO)C(=O)c2cc(NC(=O)Nc3ccccc3)ccc2O1	/	/	/	-2	/	/	/
CCN(CC)C(=O)COC(=O)C1=NN(c2cc(C)ccc2C)C(=O)CC1	7	59*	-3	-1	-4	4	-5%
CC1=Nc2cccc3cccc(c23)N1C	-5	+	-8	/	-7	6	3%
Cc1ccc(S(=O)(=O)N(C)C[C@H]2OCCCC[C@H](C)Oc3ccc(NS(=O)(=O)c4cn(C)cn4)cc3C(=O)N([C@H](C)CO)C[C@H]2C)cc1	/	/	/	-1	/	/	/
Cc1ccc(C(=O)NC(=S)c2c(C)cc3ccccn23)cc1	-4	92*	5	-2	-7	7	6.4µM*
O=C(NNC(=S)Nc1ccccc1)c1ccco1	-1	119*	2	/	2	-2	-3%
O=C(C[C@@H]1C=C[C@@H](NC(=O)C2CCC2)[C@H](CO)O1)NC1CCCCC1	/	/	/	0	/	/	/
Cn1c(=O)cc(SCC(=O)N2CCOCC2)c2ccc(Cl)cc21	2	55*	0	/	0	-3	0%
CO[C@H]1CN(C)C(=O)c2cc(NC(C)=O)ccc2OC[C@@H](C)N(C(=O)c2ccncc2)C[C@H]1C	/	/	/	3	/	/	/
Nc1ccc2c(c1)OCCOCCOCCOCCOCCO2	1	64*	-5	26	7	-4	0%
O=C(NNc1cc(N2CCOCC2)nc(N2CCOCC2)n1)c1ccc([N+](=O)[O-])cc1	-1	129*	13	7	-9	7	-4%
CO[C@H]1CN(C)C(=O)c2cc(NS(=O)(=O)CC(F)(F)F)ccc2OC[C@H](C)N(Cc2ccccn2)C[C@H]1C	/	/	/	-1	/	/	/
Cc1ccc(NC(=O)N2C3CCCC2CC(NC(=O)C2CC2)C3)cc1 (stereo not drawn)	-3	-6	5	-4	2	9	/
COc1cc(C=C(c2nc3ccccc3s2)c2nc3ccccc3s2)ccc1O	-4	7	2	-2	-5	-4	/
Cc1cc(NC(=O)c2ccco2)ncc1NC(=O)CCc1ccccc1	-3	5	-1	/	-3	-12	/
C[C@H](CO)N1C[C@H](C)[C@@H](CN(C)C(=O)Nc2ccc(F)cc2)Oc2c(NS(=O)(=O)c3cccs3)cccc2C1=O	/	/	/	2	/	/	/
SMILES	MBD2 inh	NSD2 HMT inh	LEDGF integ inh	CASP6 VEID inh	UHRF1 binding	TDP2 absorb	Alpha artifact
O=C(CN1CCN(S(=O)(=O)c2ccc(Br)cc2)CC1)c1ccc(O)c(O)c1	-4	80*	42*	55*	1	1	-13%
N#Cc1ccc(OCC(=O)NCCCn2ccnc2)cc1	-3	63*	3	-44	0	7	2%
Nc1c(Br)cc(Br)c2c1[nH]c(=O)c1ccccc12	-7	73*	-6	39*	-10	-1	-8%
C[C@@H]1CN([C@@H](C)CO)C(=O)c2cc(NS(=O)(=O)c3ccccc3)ccc2O[C@H]1CN(C)C	/	/	/	-3	/	/	/
Nc1nonc1-c1nc2ccccc2n1CC(=O)N/N=C/c1ccc(-c2ccccc2C(=O)O)o1	-3	63*	-1	60*	3	9	-2%
O=C(C[C@@H]1C[C@@H]2c3cc(NC(=O)Nc4ccc(C(F)(F)F)cc4)ccc3O[C@@H]2[C@H](CO)O1)NCCc1ccccc1	/	/	/	-1	/	/	/
CCOc1ccc2nc(SCC(=O)NCc3ccco3)sc2c1	-2	129*	-6	/	3	-4	-2%
CC(C)c1ccc(CNc2ccc(N3CCOCC3)cc2)cc1	-1	22	11	/	-3	19	/
CSC1=NSC2=NC(=O)/C(=C/c3coc4ccccc4c3=O)C(=N)N12	1	75*	3	16	-8	-8	0%
CCC1CC(CSc2ncn[nH]2)OC1=O (stereo not drawn)	-5	56*	0	/	3	-15	-2%
CCC(=O)Nc1ccc2c(c1)OC[C@@H](C)N(C(=O)C1CCC1)C[C@H](C)[C@H](OC)CN(C)C2=O	/	/	/	0	/	/	/
COc1cc(C(=O)NC(C)c2ccc3ccccc3c2)cc(Cl)c1O (stereo not drawn)	3	74*	-2	4	1	6	-2%
CCNC1CCC(Nc2ccnc3cc(Cl)ccc23)CC1 (stereo not drawn)	5	89*	1	-9	6	13	-5%
CC=Cc1ccc2n(c1=O)C[C@H]1[C@H](CO)[C@@H](C(=O)NCCC)[C@@H]2N1CC1CC1 (mixture of isomers)	/	/	/	0	/	/	/
CCOC(=O)c1cc(NC(=O)CN2CCCC2)cc(C(=O)OCC)c1	0	96*	4	-3	2	-12	-4%
Nn1c(SCC(=O)N2CCCCC2)nnc1-c1ccncc1	-8	3	-3	/	-2	-6	/
